Screens: PubChem BioAssay, several laboratories
Rev-erbA mod: Rev-erb alpha (human) modulation; Rev-erbα–FITC-DNA binding, fluorescence polarization, 90 min; activity, % at 10 µM; P20393; 370,000 compounds, 0.79% hits; AID 1259318;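 active = activity above about 14%, limit read from the data; passing the limit was not always enough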
PG9 Ab binder: binds the HIV-1 gp120 antibody PG9; TR-FRET gp120-PG9 antibody binding; inhibition, % at 6.7 µM; 360,000 compounds, 0.43% hits; AID 624416; in the data active = inhibition above about 8.5%
VLA-4 inh: inhibition in a human VLA-4 binding assay | 330,000 compounds, 0.2% hits | inhibition, % (about 7 µM as worked out from the volumes in the protocol) | P13612 | VLA-4 expressing cells, ligand binding flow cytometry; in the data active = inhibition above about 50%
NR2E3 ag-1: NR2E3 (human) agonism; Q9Y5X4; GST-NR2E3/biotin-RetCOR TR-FRET, 1536-well; inhibition of corepressor binding, % at 4.78 µM; 320,000 compounds, 0.12% hits; AID 2300;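 active = percent inhibition above the cutoff of mean plus 3 SD of all tested compounds, set per screening campaign, cut at about 20% in these data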
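Material – GST-tagged NR2E3 plus biotinylated RetCOR corepressor · Quantity – NR2E3 fusion 1.35 nM · Times – 5 h incubation at 4 °C · Medium – pH 7.5 Tris-based buffer · Technique – TR-FRET, Eu(K)-anti-GST donor, streptavidin-D2 acceptor, ex 340, em 617/671 nm · Benchmarks – high control biotin, low control 0.6% DMSO · Format – 1536-well plates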
NR2E3 ag-2: agonists of human NR2E3 nuclear receptor; AID 602229; Q9Y5X4; 360,000 compounds, 0.35% hits; inhibition of corepressor binding, % at 3.98 µM; CHO-S Gal4-NCOR/VP16-NR2E3 two-hybrid, luciferase;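 active = inhibition above the mean of all tested compounds plus 3 SD, cut at about 70% in these data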;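 note: higher means lower luciferase signal from less NR2E3 corepressor binding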
NR2E3 ag confirm-1: NR2E3 (human) agonism, confirmation. activation (reported as inhibition), % at 3.98 µM. shares compounds with NR2E3 ag-1. cell-free NR2E3 corepressor release, TR-FRET, 5 h. AID 2379. 360 compounds, 39% hits; in the data active = activation above about 20%
PPARg-NCOR2 ctr: PPARg-NCOR2 interaction agonism, NR2E3 counter-screen; 360 compounds, 45% hits; TR-FRET PPARg-NCOR2 coregulator interaction, biochemical; shares compounds with NR2E3 ag-1; inhibition, % at 3.98 µM; in the data active = inhibition above about 20%
VLA-4 allo CP: confirmation of allosteric modulators of human VLA-4 integrin; shares compounds with VLA-4 inh; U937 cells, HUTS-21 LIBS mAb binding, flow cytometry; LDV ligand present at threefold Kd; inhibition, % at 6.7 µM; 1,300 compounds, 2% hits; AID 2813; in the data active = inhibition above about 40%
NR2E3 ag confirm-2: NR2E3 agonism confirmed in two-hybrid assay. 2,300 compounds, 51% hits. AID 624378. inhibition, % at 3.98 µM. shares compounds with NR2E3 ag-2. CHO-S mammalian two-hybrid NR2E3-NCOR, luciferase luminescence;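 active = average inhibition above a cutoff equal to the mean inhibition of all tested compounds plus one SD, cut at about 70% in these data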
GAL4-VP16 luc: GAL4-VP16 reporter inhibition in NR2E3 agonist counterscreen; inhibition, % at 3.98 µM; shares compounds with NR2E3 ag-2; CHO-S GAL4-VP16 luciferase reporter, luminescence; 2,300 compounds, 29% hits;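 active = mean inhibition above a cutoff equal to the average over all tested compounds plus one standard deviation, cut at about 70% in these data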;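 note: luciferase from a UAS reporter driven by GAL4-VP16 transactivation; higher means less reporter light so more repression of VP16 activity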
Hits are given with their value; i = inactive; nt = not tested or not shown; ! = repeats disagree. Most compounds without a hit are left out; they make up all but 1.6% or so of the library.

SMILES | Rev-erbA mod | PG9 Ab binder | VLA-4 inh | NR2E3 ag-1 | NR2E3 ag-2 | VLA-4 allo CP | others
Cc1ccccc1-n1c(CF)nc2ccc(N)cc2c1=O | i | nt | nt | nt | nt | nt
C[N+]1(C)C2CC(OC(=O)[C@@H](CO)c3ccccc3)CC1C1OC12 (stereo not given in full) | i | nt | nt | nt | nt | nt
CC1CCCN(C(=O)CCl)C1 (stereo not given) | i | i | 56 | i | i | nt
COC(=O)C[C@]1(C(=O)OC)CN(C#N)N(c2ccc(Cl)cc2)C12c1ccccc1-c1ccccc12 | i | i | 57 | i | 89 | i | NR2E3 ag confirm-2=80;GAL4-VP16 luc=i
C[N+]1(C)C2CCC1CC(OC(=O)c1ccccc1)C2 (stereo not given) | i | i | i | i | i | i
CCCCn1c(NC(=O)c2ccc(Br)o2)c(C(=O)OCC)c2nc3ccccc3nc21 | i | i | i | 30 | i | nt
CNc1ccc(C(=O)CC(O)CCC(C)C2OC(=O)CC(O)CC(=O)CC(O)CC(O)CC(O)CC(O)CC3(O)CC(O)C(C(=O)OC)C(CC(O[C@@H]4O[C@H](C)[C@@H](O)[C@H](N)[C@@H]4O)/C=C/C=C/C=C/C=C/C=C/C=C/C=C/C2C)O3)cc1 (stereo not given in full) | i | nt | nt | nt | nt | nt
CN1C2CCC1CC(OC(=O)c1ccc(Cl)cc1)(C(=O)O)C2 (stereo not given) | i | i | i | i | i | i
C#C[C@]1(O)C=C[C@H]2[C@@H]3CCC4=CC(=O)CC[C@@H]4[C@H]3CC[C@@]21CC | i | nt | nt | nt | nt | nt
COC(=O)C1C(OC(=O)c2ccccc2)CC2CCC1N2C (stereo not given) | i | i | i | i | i | i
O=c1cccc2n1C[C@H]1CNC[C@H]2C1 | i | nt | nt | nt | nt | nt
Cn1ncnc2c(=O)n(C)c(=O)nc1-2 | nt | nt | i | 32 | 104 | nt | NR2E3 ag confirm-1=36;PPARg-NCOR2 ctr=66;NR2E3 ag confirm-2=98;GAL4-VP16 luc=97
CC12CCC(C(Br)C1=O)C2(C)C (stereo not given) | i | nt | nt | nt | nt | nt
COc1ccc(CCN)cc1OC | i | i | i | i | i | nt
COc1ccc(C(=O)OC2C[C@H]3CC[C@H](C2)N3C)cc1OC (stereo not given in full) | i | i | i | i | i | i
CCCCOP(=O)(CN1CCOCC1)OCCCC | i | i | 91 | i | i | i
C[C@H]1CCC/C=C/[C@@H]2C[C@H](O)C[C@H]2[C@@H](O)/C=C/C(=O)O1 | i | i | nt | nt | 86 | nt | NR2E3 ag confirm-2=98;GAL4-VP16 luc=i
CN1C2CCC1CC(OC(=O)c1ccc(Cl)cc1)C2 (stereo not given) | i | i | i | i | i | i
COCCNC(=O)Cn1cc(C(=O)c2ccccc2F)c2ccccc21 | i | i | i | i | i | i
O=C1CN=C(c2ccc(Br)cc2)c2c(sc3c2CCCC3)N1CCN1CCCCC1 | i | i | 55 | i | i | i
COc1ccc(C2=NCC(=O)N(CC(=O)NCc3ccco3)c3sc4c(c32)CCCC4)cc1 | i | i | i | i | i | nt
Cc1ccc(-c2cc(-c3ccc(C)cc3)[n+](-c3ccccc3)c(-c3ccc(C)cc3)c2)cc1 | nt | nt | 54 | i | 100 | i | NR2E3 ag confirm-2=100;GAL4-VP16 luc=96
O=c1c2ccccc2[nH]c(=S)n1-c1ccc(Br)cc1 | i | i | i | 36 | i | nt | NR2E3 ag confirm-1=i;PPARg-NCOR2 ctr=i
Cc1cc(OCC(=O)NCc2ccc(S(N)(=O)=O)cc2)c2c3c(c(=O)oc2c1)CCC3 | i | i | 53 | i | i | i
COC(=O)[C@@H]1[C@@H](C(=O)OC)C2(c3ccccc3-c3ccccc32)N(c2ccc(Cl)cc2)N1C#N | i | i | 58 | i | i | i
SMILES | Rev-erbA mod | PG9 Ab binder | VLA-4 inh | NR2E3 ag-1 | NR2E3 ag-2 | VLA-4 allo CP | others
CN1C[C@H](C(=O)N[C@]2(C)C[C@@]3(O)C4CCCN4C(=O)[C@H](Cc4ccccc4)N3C2=O)C=C2c3cccc4[nH]cc(c34)C[C@H]21 (stereo not given in full) | i | nt | nt | nt | nt | nt
CC(=O)O[C@H]1C[C@H](O[C@H]2[C@@H](O)C[C@H](O[C@H]3[C@@H](O)C[C@H](O[C@H]4CC[C@@]5(C)C(CCC6C5C[C@@H](O)[C@]5(C)[C@@H](C7=CC(=O)OC7)CC[C@]65O)C4)O[C@@H]3C)O[C@@H]2C)O[C@H](C)[C@H]1O[C@@H]1O[C@H](CO)[C@@H](O)[C@H](O)[C@H]1O (stereo not given in full) | i | nt | nt | nt | nt | nt
Cc1ccc(-c2cc(-c3ccccc3)cc(-c3ccccc3)[n+]2-c2ccccc2)cc1 | i | i | i | i | i | nt
COC(C)(C)CCC[C@H](C)C/C=C/C(C)=C/C(=O)OC(C)C | i | nt | nt | nt | nt | nt
Oc1ccc2c3c1O[C@@H]1[C@@H](O)CC[C@@]4(O)[C@@H](C2)N(CC2CCC2)CC[C@]314 | i | nt | nt | nt | nt | nt
Nc1ncc2[nH]cnc2n1 | i | i | 53! | i | i | i
CN1CC(CNC(=O)OCc2ccccc2)CC2c3cccc4c3c(cn4C)CC21 (stereo not given) | i | nt | nt | nt | nt | nt
O1[As]2O[As]3O[As]1O[As](O2)O3 | i | nt | nt | nt | nt | nt
NCCc1ccc(OCc2ccccc2)c(OCc2ccccc2)c1 | i | i | 74 | i | i | i
CCOc1ccc(C(=O)OC2CC3CCC(C2)N3C)cc1 (stereo not given) | i | i | i | i | i | i
COC(=O)C1C(c2ccc(Cl)cc2)CC2CCC1N2C (stereo not given) | i | i | nt | nt | nt | nt
Cc1cc(OCC(=O)NCc2ccncc2)c2c3c(c(=O)oc2c1)CCC3 | i | i | i | i | i | nt
O=C(Cn1cc(C(=O)c2ccccc2F)c2ccccc21)NC1CC1 | i | i | i | i | i | nt
C=C1CC2C(CC[C@]3(C)C(=O)CCC23)[C@@]2(C)C=CC(=O)C=C12 (stereo not given in full) | i | nt | nt | nt | nt | nt
CC1CCCN(C(=O)CN2C3CCC2CC(O)(c2ccc(F)cc2)C3)C1 (stereo not given) | i | i | i | i | i | nt
C[C@H]1[C@H](OC(=O)CCC(=O)NCc2ccc(C(=O)O)cc2)O[C@@H]2O[C@@]3(C)CC[C@H]4[C@H](C)CC[C@@H]1C24OO3 | nt | nt | i | i | 93 | nt
